ChEMBL document CHEMBL3808379, “Isouronium and N-hydroxyguanidinium derivatives as Cell growth inhibitors: A comparative study” (Eur J Med Chem, 2016)

Columns and labels:
[1] = Binding affinity to salmon sperm DNA assessed as increase in thermal melting temperature by spectrophotometric analysis; settings: Salmonidae
[2] = Cytotoxicity against human HL60 cells assessed as cell viability reduction incubated for 72 hrs by alamar blue assay; format: functional, cell-based; settings: HL-60, 72 h
Summary of the method: (§1)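 HL-60 cells in log phase, 40,000 per well, were treated in triplicate with compound at 10–100 µM (final, 1:100 from ddH2O stocks) or 1% ddH2O vehicle for 72 h at 37 °C. AlamarBlue was then added for 4.5 h in the dark and fluorescence read at ex 544/em 590 nm. Viability is blank-subtracted and expressed as % of vehicle. IC50 comes from a sigmoidal fit; ≥3 independent experiments.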

[3] = Cell cycle arrest in human Kelly cells assessed as accumulation at pre-G1 phase at 25 uM after 48 hrs by propidium iodide staining-based flow cytometric analysis (reference value: 5.88 +/- 1.13%); format: functional
[4] = Cell cycle arrest in human Kelly cells assessed as accumulation at S phase at 25 uM after 48 hrs by propidium iodide staining-based flow cytometric analysis (reference value: 19.05 +/- 2.11%); format: functional
[5] = Cell cycle arrest in human Kelly cells assessed as accumulation at polyploid Gn phase at 50 uM after 72 hrs by propidium iodide staining-based flow cytometric analysis (reference value: 13.07 +/- 0.25%); format: functional
[6] = Cell cycle arrest in human Kelly cells assessed as accumulation at pre-G1 phase at 25 uM after 72 hrs by propidium iodide staining-based flow cytometric analysis (reference value: 10.21 +/- 2.85%); format: functional
[7] = Cell cycle arrest in human Kelly cells assessed as accumulation at pre-G1 phase at 25 uM after 24 hrs by propidium iodide staining-based flow cytometric analysis (reference value: 6.12 +/- 0.95%); format: functional
[8] = Cell cycle arrest in human Kelly cells assessed as accumulation at G2/M phase at 25 uM after 48 hrs by propidium iodide staining-based flow cytometric analysis (reference value: 13.68 +/- 0.74%); format: functional
[9] = Cell cycle arrest in human Kelly cells assessed as accumulation at G2/M phase at 50 uM after 24 hrs by propidium iodide staining-based flow cytometric analysis (reference value: 13.12 +/- 0.93%); format: functional
[10] = Cell cycle arrest in human Kelly cells assessed as accumulation at S phase at 50 uM after 24 hrs by propidium iodide staining-based flow cytometric analysis (reference value: 18.67 +/- 1.9%); format: functional
[11] = Cell cycle arrest in human Kelly cells assessed as accumulation at S phase at 25 uM after 72 hrs by propidium iodide staining-based flow cytometric analysis (reference value: 16.29 +/- 0.81%); format: functional
[12] = Cell cycle arrest in human Kelly cells assessed as accumulation at G0/G1 phase at 25 uM after 48 hrs by propidium iodide staining-based flow cytometric analysis (reference value: 52.54 +/- 2.32%); format: functional
[13] = Cell cycle arrest in human Kelly cells assessed as accumulation at G2/M phase at 50 uM after 48 hrs by propidium iodide staining-based flow cytometric analysis (reference value: 13.68 +/- 0.74%); format: functional
[14] = Cell cycle arrest in human Kelly cells assessed as accumulation at G2/M phase at 25 uM after 24 hrs by propidium iodide staining-based flow cytometric analysis (reference value: 13.12 +/- 0.93%); format: functional
[15] = Cell cycle arrest in human Kelly cells assessed as accumulation at G0/G1 phase at 25 uM after 24 hrs by propidium iodide staining-based flow cytometric analysis (reference value: 52.37 +/- 1.44%); format: functional
[16] = Cell cycle arrest in human Kelly cells assessed as accumulation at G2/M phase at 50 uM after 72 hrs by propidium iodide staining-based flow cytometric analysis (reference value: 13.84 +/- 0.76%); format: functional
[17] = Cell cycle arrest in human Kelly cells assessed as accumulation at polyploid Gn phase at 25 uM after 24 hrs by propidium iodide staining-based flow cytometric analysis (reference value: 9.85 +/- 1.54%); format: functional
[18] = Cell cycle arrest in human Kelly cells assessed as accumulation at polyploid Gn phase at 25 uM after 72 hrs by propidium iodide staining-based flow cytometric analysis (reference value: 13.07 +/- 0.25%); format: functional
[19] = Cell cycle arrest in human Kelly cells assessed as accumulation at pre-G1 phase at 50 uM after 48 hrs by propidium iodide staining-based flow cytometric analysis (reference value: 5.88 +/- 1.13%); format: functional
[20] = Cell cycle arrest in human Kelly cells assessed as accumulation at polyploid Gn phase at 50 uM after 24 hrs by propidium iodide staining-based flow cytometric analysis (reference value: 9.85 +/- 1.54%); format: functional
[21] = Cell cycle arrest in human Kelly cells assessed as accumulation at polyploid Gn phase at 50 uM after 48 hrs by propidium iodide staining-based flow cytometric analysis (reference value: 8.97 +/- 1.27%); format: functional
[22] = Cell cycle arrest in human Kelly cells assessed as accumulation at G0/G1 phase at 50 uM after 24 hrs by propidium iodide staining-based flow cytometric analysis (reference value: 52.37 +/- 1.44%); format: functional
[23] = Cytotoxicity against human Kelly cells assessed as cell viability reduction incubated for 72 hrs by alamar blue assay; format: functional, cell-based
Summary of the method: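 Kelly cells, 6000 per well, were allowed to attach for 24 h, then treated in triplicate at 0.1–100 µM final or with ddH2O vehicle for 72 h at 37 °C. AlamarBlue was added for 4.5 h in the dark and fluorescence read at ex 544/em 590 nm. Blank-subtracted % of vehicle; IC50 from a sigmoidal dose-response fit; ≥3 independent experiments.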

[24] = Cell cycle arrest in human Kelly cells assessed as accumulation at S phase at 50 uM after 48 hrs by propidium iodide staining-based flow cytometric analysis (reference value: 19.05 +/- 2.11%); format: functional
[25] = Cell cycle arrest in human Kelly cells assessed as accumulation at pre-G1 phase at 50 uM after 72 hrs by propidium iodide staining-based flow cytometric analysis (reference value: 10.21 +/- 2.85%); format: functional
[26] = Cell cycle arrest in human Kelly cells assessed as accumulation at polyploid Gn phase at 25 uM after 48 hrs by propidium iodide staining-based flow cytometric analysis (reference value: 8.97 +/- 1.27%); format: functional
[27] = Cell cycle arrest in human Kelly cells assessed as accumulation at G0/G1 phase at 50 uM after 72 hrs by propidium iodide staining-based flow cytometric analysis (reference value: 46.82 +/- 1.46%); format: functional
[28] = Cell cycle arrest in human Kelly cells assessed as accumulation at G2/M phase at 25 uM after 72 hrs by propidium iodide staining-based flow cytometric analysis (reference value: 13.84 +/- 0.76%); format: functional
[29] = Cell cycle arrest in human Kelly cells assessed as accumulation at G0/G1 phase at 50 uM after 48 hrs by propidium iodide staining-based flow cytometric analysis (reference value: 52.54 +/- 2.32%); format: functional
[30] = Cell cycle arrest in human Kelly cells assessed as accumulation at G0/G1 phase at 25 uM after 72 hrs by propidium iodide staining-based flow cytometric analysis (reference value: 46.82 +/- 1.46%); format: functional
[31] = Cell cycle arrest in human Kelly cells assessed as accumulation at S phase at 50 uM after 72 hrs by propidium iodide staining-based flow cytometric analysis (reference value: 16.29 +/- 0.81%); format: functional
[32] = Cell cycle arrest in human Kelly cells assessed as accumulation at S phase at 25 uM after 24 hrs by propidium iodide staining-based flow cytometric analysis (reference value: 18.67 +/- 1.9%); format: functional
[33] = Cell cycle arrest in human Kelly cells assessed as accumulation at pre-G1 phase at 50 uM after 24 hrs by propidium iodide staining-based flow cytometric analysis (reference value: 6.12 +/- 0.95%); format: functional
[34] = Dissociation constant, pKa of the compound; format: physicochemical
[35] = Cell cycle arrest in human HL60 cells assessed as accumulation at G0/G1 phase at 50 uM after 24 hrs by propidium iodide staining-based flow cytometric analysis (reference value: 56.05 +/- 1.4%); format: functional; settings: HL-60
[36] = Cell cycle arrest in human HL60 cells assessed as accumulation at S phase at 50 uM after 72 hrs by propidium iodide staining-based flow cytometric analysis (reference value: 23.58 +/- 1.38%); format: functional; settings: HL-60
[37] = Cell cycle arrest in human HL60 cells assessed as accumulation at pre-G1 phase at 50 uM after 24 hrs by propidium iodide staining-based flow cytometric analysis (reference value: 0.81 +/- 0.11%); format: functional; settings: HL-60
[38] = Cell cycle arrest in human HL60 cells assessed as accumulation at G2/M phase at 50 uM after 48 hrs by propidium iodide staining-based flow cytometric analysis (reference value: 11.35 +/- 1.05%); format: functional; settings: HL-60
[39] = Cell cycle arrest in human HL60 cells assessed as accumulation at G0/G1 phase at 50 uM after 72 hrs by propidium iodide staining-based flow cytometric analysis (reference value: 59.5 +/- 1.5%); format: functional; settings: HL-60
[40] = Cell cycle arrest in human HL60 cells assessed as accumulation at polyploid Gn phase at 50 uM after 24 hrs by propidium iodide staining-based flow cytometric analysis (reference value: 2.96 +/- 0.79%); format: functional; settings: HL-60
[41] = Cell cycle arrest in human HL60 cells assessed as accumulation at G0/G1 phase at 50 uM after 48 hrs by propidium iodide staining-based flow cytometric analysis (reference value: 58.77 +/- 2.33%); format: functional; settings: HL-60
[42] = Cell cycle arrest in human HL60 cells assessed as accumulation at S phase at 50 uM after 24 hrs by propidium iodide staining-based flow cytometric analysis (reference value: 24.46 +/- 1.15%); format: functional; settings: HL-60
[43] = Cell cycle arrest in human HL60 cells assessed as accumulation at S phase at 50 uM after 48 hrs by propidium iodide staining-based flow cytometric analysis (reference value: 24.29 +/- 1.37%); format: functional; settings: HL-60
[44] = Cytotoxicity against human HL60 cells assessed as cell viability reduction at 100 uM incubated for 72 hrs by alamar blue assay; format: functional; settings: HL-60, 72 h; summary of the method: as §1
[45] = Cell cycle arrest in human HL60 cells assessed as accumulation at polyploid Gn phase at 50 uM after 48 hrs by propidium iodide staining-based flow cytometric analysis (reference value: 3.02 +/- 0.56%); format: functional; settings: HL-60
[46] = Cell cycle arrest in human HL60 cells assessed as accumulation at G2/M phase at 50 uM after 24 hrs by propidium iodide staining-based flow cytometric analysis (reference value: 16.73 +/- 0.59%); format: functional; settings: HL-60
[47] = Cell cycle arrest in human HL60 cells assessed as accumulation at polyploid Gn phase at 50 uM after 72 hrs by propidium iodide staining-based flow cytometric analysis (reference value: 3.43 +/- 0.48%); format: functional; settings: HL-60
[48] = Cell cycle arrest in human HL60 cells assessed as accumulation at pre-G1 phase at 50 uM after 48 hrs by propidium iodide staining-based flow cytometric analysis (reference value: 1.41 +/- 0.32%); format: functional; settings: HL-60
[49] = Cell cycle arrest in human HL60 cells assessed as accumulation at G2/M phase at 50 uM after 72 hrs by propidium iodide staining-based flow cytometric analysis (reference value: 10.53 +/- 0.81%); format: functional; settings: HL-60
[50] = Cell cycle arrest in human HL60 cells assessed as accumulation at pre-G1 phase at 50 uM after 72 hrs by propidium iodide staining-based flow cytometric analysis (reference value: 2.21 +/- 0.57%); format: functional; settings: HL-60
[51] = test system: N=C(N)Oc1ccc(Sc2ccc(O)cc2)cc1; assay: Inhibition of bovine brain tubulin polymerization assessed as rate of tubulin polymerization at 1 mM mesured at 30 s intervals for 60 mins by spectrophotometric analysis (reference value: 3.647 mOD/min); settings: Bos taurus

For `N=C(N)Oc1ccc(Cc2ccc(O)cc2)cc1`, the ΔTm [1] was 2 °C and the IC50 [2] was over 100 µM.
Molecule `N=C(N)Oc1ccc(Oc2ccc(O)cc2)cc1` has an Activity [3] of 38%, an Activity [4] of 27.5% and an Activity [5] of 2.69%. It also gave an Activity [6] of 48.4%, an Activity [7] of 20.4% and an Activity [8] of 7.65%. For the same molecule, the ΔTm [1] was 4 °C, the Activity [9] was 8.23% and the IC50 [2] was 36.9 µM. The Activity [10] was 16%, the Activity [11] was 16.4% and the Activity [12] was 22.2%. For the same molecule, the Activity [13] was 3.5%, the Activity [14] was 11.3% and the Activity [15] was 31.2%. It also gave an Activity [16] of 2.44%, an Activity [17] of 13.5% and an Activity [18] of 4.09%. For the same molecule, the Activity [19] was 50.7%, the Activity [20] was 7.77% and the Activity [21] was 4.19%. The Activity [22] was 42.1%, the IC50 [23] was 17.3 µM and the Activity [24] was 11.7%. For the same molecule, the Activity [25] was 49.5%, the Activity [26] was 6.91% and the Activity [27] was 29%. It also gave an Activity [28] of 5.04%, an Activity [29] of 25.2% and an Activity [30] of 26.2%. For the same molecule, the Activity [31] was 17.3%, the Activity [32] was 25.6% and the Activity [33] was 24.3%.
`N=C(N)Oc1ccccc1` gave a pKa [34] of 8.29.
For `N=C(N)Oc1ccc(Cc2ccc(OC(=N)N)cc2)cc1`, the ΔTm [1] was 4 °C and the IC50 [2] was over 100 µM.
`N=C(N)Oc1ccc(Sc2ccc(OC(=N)N)cc2)cc1` showed an Activity [35] of 52%, an Activity [36] of 15.6% and an Activity [37] of 1.46%. For the same molecule, the Activity [38] was 29.1%, the Activity [39] was 35.5% and the ΔTm [1] was 6 °C. It also gave an Activity [40] of 3.11%, an IC50 [2] of 57.4 µM and an Activity [41] of 38.3%. The Activity [42] was 26.9%, the Activity [43] was 21.9% and the inhibition at 100 µM [44] was 95.8%. It also gave an Activity [45] of 8.42%, an IC50 [23] of 28.7 µM and an Activity [46] of 18.1%. The Activity [47] was 22%, the Activity [48] was 2.25% and the Activity [49] was 21.9%. For the same molecule, the Activity [50] was 4.87%.
Molecule `c1ccc(NC2=NCCN2)cc1` has a pKa [34] of 9.16.
In the case of `N=C(N)Nc1ccccc1` [PHENYLGUANIDINE], the pKa [34] is reported as 10.9.
Work on “Tubulin (Bos taurus) (from UniProt Q6B856+Q862L2+Q862F3)” yielded a Vmax [51] of 2.63 mOD/minute.
Molecule `N=C(N)Oc1ccc(NC(=O)c2ccc(OC(=N)N)cc2)cc1` has a ΔTm [1] of 2 °C, an IC50 [2] of over 100 µM and an IC50 [23] of over 100 µM.
